The source made the active and inactive calls.
What was measured:
[1] = biological target: T1, TLR7 and TLR8 (Homo sapiens) (UniProt Q9NYK1+Q9NR97); assay: Agonist activity at human TLR7/8 expressed in human PBMC cells assessed as induction of TNFalpha production by measuring concentration required to induce maximal response incubated for 12 hrs by multiplexed immunoassay; type: cell-based; conditions: filed as agonist
Outline: (§1)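 Healthy-volunteer PBMCs from a single donor were isolated by Ficoll−Hypaque gradient and plated at 2.0 × 10⁶ cells/mL. They were stimulated for 12 h with escalating compound concentrations. Supernatants were assayed in duplicate on a 41-analyte magnetic bead cytokine/chemokine panel read by Luminex. EC_max is the concentration giving maximal cytokine induction.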

[2] = biological target: T1, TLR7 and TLR8 (Homo sapiens); assay: Agonist activity at human TLR7/8 expressed in human PBMC cells assessed as induction of IL-1beta production by measuring concentration required to induce maximal response incubated for 12 hrs by multiplexed immunoassay; type: cell-based; conditions: filed as agonist; outline: as §1
[3] = biological target: T1, TLR7 and TLR8 (Homo sapiens); assay: Agonist activity at human TLR7/8 expressed in human PBMC cells assessed as induction of IL-6 production by measuring concentration required to induce maximal response incubated for 12 hrs by multiplexed immunoassay; type: cell-based; conditions: filed as agonist; outline: as §1
[4] = biological target: T1, TLR7 and TLR8 (Homo sapiens); assay: Agonist activity at human TLR7/8 expressed in human PBMC cells assessed as induction of IL-8 production by measuring concentration required to induce maximal response incubated for 12 hrs by multiplexed immunoassay; type: cell-based; conditions: filed as agonist; outline: as §1
[5] = biological target: T1, TLR7 and TLR8 (Homo sapiens); assay: Agonist activity at human TLR7/8 expressed in human PBMC cells assessed as induction of IL-10 production by measuring concentration required to induce maximal response incubated for 12 hrs by multiplexed immunoassay; type: cell-based; conditions: filed as agonist; outline: as §1
[6] = biological target: T1, TLR7 and TLR8 (Homo sapiens); assay: Agonist activity at human TLR7/8 expressed in human PBMC cells assessed as induction of INF-gamma production by measuring concentration required to induce maximal response incubated for 12 hrs by multiplexed immunoassay; type: cell-based; conditions: filed as agonist; outline: as §1
[7] = biological target: T1, TLR7 and TLR8 (Homo sapiens); assay: Agonist activity at human TLR7/8 expressed in human PBMC cells assessed as induction of MIP-1alpha production by measuring concentration required to induce maximal response incubated for 12 hrs by multiplexed immunoassay; type: cell-based; conditions: filed as agonist; outline: as §1
[8] = biological target: T1, TLR7 and TLR8 (Homo sapiens); assay: Agonist activity at human TLR7/8 expressed in human PBMC cells assessed as induction of IP-10 production by measuring concentration required to induce maximal response incubated for 12 hrs by multiplexed immunoassay; type: cell-based; conditions: filed as agonist; outline: as §1
[9] = biological target: T1, TLR7 and TLR8 (Homo sapiens); assay: Agonist activity at human TLR7/8 expressed in human PBMC cells assessed as induction of IL-12p40 production by measuring concentration required to induce maximal response incubated for 12 hrs by multiplexed immunoassay; type: cell-based; conditions: filed as agonist; outline: as §1
[10] = biological target: T1, TLR7 and TLR8 (Homo sapiens); assay: Agonist activity at human TLR7/8 expressed in human PBMC cells assessed as induction of VEGF secretion incubated for 12 hrs by multiplexed immunoassay; type: cell-based; conditions: filed as agonist; outline: as §1
CT26 [11] = assay: Antitumor activity against mouse CT26 cells implanted in BALB/c mouse assessed as tumor growth delay at 25 ug, ip administered once per week and measured every 3 days for 23 days; type: functional, organism-based; conditions: dose 25.0 µg, time 23.0 day
Outline: (§2)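 Subcutaneous CT26 tumours were grown in BALB/c mice, with cells cultured in DMEM/10% FBS. At a mean tumour size of 100 mm³, mice were randomised (n = 5/group). Agonist was given ip once weekly; anti-PD-1 or IgG isotype was given ip at 200 μg twice weekly. Tumour volume (V = 1/2ab²) was measured every 3 days. Mice were euthanised at 2000 mm³.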

CT26 [12] = assay: Antitumor activity against mouse CT26 cells implanted in BALB/c mouse assessed as reduction in tumor volume at 25 ug, ip administered once a week in presence of anti-PD-1 antibodies and measured every 3 days for 23 days; type: functional, organism-based; conditions: dose 25.0 µg, time 23.0 day; outline: as §2
[13] = Toxicity in BALB/c mouse implanted with mouse CT26 cells assessed as decrease in body weight at 25 ug, ip administered once a week for 23 days; type: organism-based; conditions: in vivo, 552 h, dose 25 µg, time 23 day
Outline: (§3)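 CT26 subcutaneous tumor-bearing BALB/c mice (n = 5) were treated from 100 mm³ tumor volume. TLR7/8 agonist was given ip once weekly, alone or with anti-PD-1 antibody (200 μg ip, twice weekly). Body weight was tracked over the treatment period and reported as mean ± SEM.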

[14] = Toxicity in BALB/c mouse implanted with mouse CT26 cells assessed as decrease in body weight at 25 ug, ip administered once a week in presence of anti-PD-1 antibodies for 23 days; type: organism-based; conditions: in vivo, 552 h, dose 25 µg, time 23 day; outline: as §3
CT26 [15] = assay: Antitumor immunity against mouse CT26 cells implanted in BALB/c mouse assessed as increase in infiltration of CD4+ TH1 cells at 25 ug, ip administered once a week for 23 days by flow cytometry analysis; type: functional, organism-based; conditions: dose 25.0 µg, time 23.0 day
Outline: (§4)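 CT26-bearing BALB/c mice (n = 5) were treated ip once weekly with agonist, alone or with anti-PD-1 (200 μg, twice weekly). Tumours were harvested 23 days after implantation, enzymatically and mechanically dissociated into single cells, and stained for surface markers plus intracellular FoxP3 after fixation/permeabilisation. Cells were gated within CD45⁺ for CD11c⁺ DCs, CD11b⁺F4/80⁺MHCII⁺ (M1), CD206⁺ (M2), CD3/CD4/CD8, and CD4⁺CD25⁺FoxP3⁺ Treg, then analysed by flow cytometry.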

CT26 [16] = assay: Antitumor immunity against mouse CT26 cells implanted in BALB/c mouse assessed as increase in infiltration of CD8+ T cytotoxic lymphocytes at 25 ug, ip administered once a week for 23 days by flow cytometry analysis; type: functional, organism-based; conditions: dose 25.0 µg, time 23.0 day; outline: as §4
CT26 [17] = assay: Antitumor immunity against mouse CT26 cells implanted in BALB/c mouse assessed as increase in infiltration of CD4+ TH1 cells at 25 ug, ip administered once a week with anti-PD-1 antibody for 23 days by flow cytometry analysis; type: functional, organism-based; conditions: dose 25.0 µg, time 23.0 day; outline: as §4
CT26 [18] = assay: Antitumor immunity against mouse CT26 cells implanted in BALB/c mouse assessed as increase in infiltration of CD8+ T cytotoxic lymphocytes at 25 ug, ip administered once a week with anti-PD-1 antibody for 23 days by flow cytometry analysis; type: functional, organism-based; conditions: dose 25.0 µg, time 23.0 day; outline: as §4
[19] = Acute toxicity in BALB/c mouse assessed as mortality at 120 mg/kg, ip administered as single dose; type: organism-based; conditions: in vivo
[20] = Acute toxicity in BALB/c mouse assessed as body weight loss at 60 mg/kg, ip administered as single dose relative to control; type: organism-based; conditions: in vivo
[21] = Acute toxicity in BALB/c mouse assessed as white discharge from eyes at 15 to 80 mg/kg, ip administered as single dose; type: organism-based; conditions: in vivo, dose 15-80 mg/kg
[22] = Acute toxicity in BALB/c mouse assessed as mild diarrhea at 15 to 80 mg/kg, ip administered as single dose; type: organism-based; conditions: in vivo, dose 15-80 mg/kg
[23] = Acute toxicity in BALB/c mouse assessed as maximum tolerated dose; conditions: in vivo
[24] = Acute toxicity in BALB/c mouse assessed as decrease in locomotor activity at 15 to 80 mg/kg, ip administered as single dose; type: organism-based; conditions: in vivo, dose 15-80 mg/kg
[25] = Subacute toxicity in BALB/c mouse assessed as body weight loss at 1.12 g, ip administered as single dose; type: organism-based; conditions: in vivo
Outline: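 Subacute study in BALB/c mice, with treated and control groups. Body weight was recorded every day. Spleens were weighed and photographed, and tissues were examined by H&E staining.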

[26] = Subacute toxicity in BALB/c mouse assessed as splenomegaly at 15 mg/kg, ip administered as single dose; type: organism-based; conditions: in vivo
Outline: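 Subacute toxicity study in BALB/c mice given ip TLR7/8 agonist. Spleens from treated and control groups were weighed and photographed. Body weight was recorded every day.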

[27] = biological target: T1, TLR7 and TLR8 (Homo sapiens); assay: Agonist activity at human TLR7/8 expressed in human PBMC cells assessed as induction of MCP-1 production by measuring concentration required to induce maximal response incubated for 12 hrs by multiplexed immunoassay; type: cell-based; conditions: filed as agonist; outline: as §1
[28] = biological target: T1, TLR7 and TLR8 (Homo sapiens); assay: Agonist activity at human TLR7/8 expressed in human PBMC cells assessed as induction of G-CSF production by measuring concentration required to induce maximal response incubated for 12 hrs by multiplexed immunoassay; type: cell-based; conditions: filed as agonist; outline: as §1
CT26 [29] = assay: Antitumor immunity against mouse CT26 cells implanted in BALB/c mouse assessed as increase in Teff/Treg ratio at 25 ug, ip administered once a week for 23 days by flow cytometry analysis; type: functional, organism-based; conditions: dose 25.0 µg, time 23.0 day; outline: as §4
CT26 [30] = assay: Antitumor immunity against mouse CT26 cells implanted in BALB/c mouse assessed as increase in Teff/Treg ratio at 25 ug, ip administered once a week with anti-PD-1 antibody for 23 days by flow cytometry analysis; type: functional, organism-based; conditions: dose 25.0 µg, time 23.0 day; outline: as §4
[31] = Acute toxicity in BALB/c mouse assessed as body weight regain at 60 mg/kg, ip administered as single dose measured after 3 days; type: organism-based; conditions: in vivo, 72 h, time 3 day
[32] = Acute toxicity in BALB/c mouse assessed as decrease in locomotor activity at 15 to 80 mg/kg, ip administered as single dose measured after 24 hrs; type: organism-based; conditions: in vivo, dose 15-80 mg/kg
[33] = Acute toxicity in BALB/c mouse assessed as mild diarrhea at 15 to 80 mg/kg, ip administered as single dose measured after 24 hrs; type: organism-based; conditions: in vivo, dose 15-80 mg/kg
[34] = Acute toxicity in BALB/c mouse assessed as white discharge from eyes at 15 to 80 mg/kg, ip administered as single dose measured after 24 hrs; type: organism-based; conditions: in vivo, dose 15-80 mg/kg

CCOCc1nc2c(N)nc3ccccc3c2n1CC(C)(C)O [RESIQUIMOD]
Non-Toxic: Activity [13] | Activity [14] | Activity [31] | Activity [32] | Activity [33] | Activity [34]
Toxic: Activity [19] | Activity [21] | Activity [22] | Activity [24] | Activity [25] | Activity [26]
2 µg/mL: ECmax [1] | ECmax [2] | ECmax [3] | ECmax [4] | ECmax [5] | ECmax [6] | ECmax [7] | ECmax [8] | ECmax [9] | ECmax [27] | ECmax [28]
active: Activity [10] | Activity (CT26 [11]) | Activity (CT26 [12]) | Activity (CT26 [15]) | Activity (CT26 [16]) | Activity (CT26 [17]) | Activity (CT26 [18]) | Activity (CT26 [29]) | Activity (CT26 [30])
8.7%: Activity [20]
80 mg/kg: MTD [23]

Source: ChEMBL document CHEMBL5036324 (J Med Chem, 2021)
